According to ChEMBL document CHEMBL4190234, “Design, synthesis and anticancer activity of new monastrol analogues bearing 1,3,4-oxadiazole moiety” (Eur J Med Chem, 2017):

What was measured:
Format in all cases: functional
EKVX = assay: Growth inhibition of human EKVX cells at 10 uM incubated for 48 hrs by sulforhodamine B assay relative to control; conditions: read-out: GI
Procedure, shortened: (§1)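 Single-dose screen at 10 μM final: cells in RPMI 1640, 5% FBS, 2 mM L-glutamine, plated 5,000–40,000/well, preincubated 24 h at 37°C, 5% CO2; drug 48 h; adherent cells fixed with 10% TCA, suspension cells with 16% TCA; SRB stain, absorbance 515 nm; percentage growth versus untreated control, with time-zero plates.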

NCI-H460 = assay: Growth inhibition of human NCI-H460 cells at 10 uM incubated for 48 hrs by sulforhodamine B assay relative to control; conditions: NCI-H460, 48 h, read-out: GI; procedure, shortened: as §1
NCI-H23 = assay: Growth inhibition of human NCI-H23 cells at 10 uM incubated for 48 hrs by sulforhodamine B assay relative to control; conditions: NCI-H23, 48 h, read-out: GI; procedure, shortened: as §1
OVCAR-4 = assay: Growth inhibition of human OVCAR4 cells at 10 uM incubated for 48 hrs by sulforhodamine B assay relative to control; conditions: OVCAR-4, 48 h, read-out: GI; procedure, shortened: as §1
MDA-MB-231 = assay: Growth inhibition of human MDA-MB-231 cells at 10 uM incubated for 48 hrs by sulforhodamine B assay relative to control; conditions: MDA-MB-231, 48 h, read-out: GI; procedure, shortened: as §1
SN12C = assay: Growth inhibition of human SN12C cells at 10 uM incubated for 48 hrs by sulforhodamine B assay relative to control; conditions: read-out: GI
Procedure, shortened: (§2)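 NCI single-dose screen: cells grown in RPMI 1640 with 5% FBS and 2 mM L-glutamine, plated at 5,000–40,000 cells/well and preincubated 24 h at 37 °C, 5% CO2. Compounds taken from DMSO stock and tested at final 10 µM for 48 h. Cells fixed with TCA, stained with 0.4% SRB, absorbance read at 515 nm. Percentage growth calculated against untreated controls; controls held DMSO at the same dilution.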

M14 = assay: Growth inhibition of human M14 cells at 10 uM incubated for 48 hrs by sulforhodamine B assay relative to control; conditions: M14, 48 h, read-out: GI; procedure, shortened: as §1
NCI-H322M = assay: Growth inhibition of human NCI-H322M cells at 10 uM incubated for 48 hrs by sulforhodamine B assay relative to control; conditions: read-out: GI; procedure, shortened: as §1
COLO 205 = assay: Growth inhibition of human COLO205 cells at 10 uM incubated for 48 hrs by sulforhodamine B assay relative to control; conditions: COLO 205, 48 h, read-out: GI; procedure, shortened: as §1
KM12 = assay: Growth inhibition of human KM12 cells at 10 uM incubated for 48 hrs by sulforhodamine B assay relative to control; conditions: KM12, 48 h, read-out: GI; procedure, shortened: as §1
Malme-3M = assay: Growth inhibition of human MALME-3M cells at 10 uM incubated for 48 hrs by sulforhodamine B assay relative to control; conditions: read-out: GI; procedure, shortened: as §1
SK-MEL-5 = assay: Growth inhibition of human SK-MEL-5 cells at 10 uM incubated for 48 hrs by sulforhodamine B assay relative to control; conditions: SK-MEL-5, 48 h, read-out: GI; procedure, shortened: as §2
RXF 393 = assay: Growth inhibition of human RXF393 cells at 10 uM incubated for 48 hrs by sulforhodamine B assay relative to control; conditions: RXF 393, 48 h, read-out: GI; procedure, shortened: as §1
SF-268 = assay: Growth inhibition of human SF268 cells at 10 uM incubated for 48 hrs by sulforhodamine B assay relative to control; conditions: SF-268, 48 h, read-out: GI; procedure, shortened: as §2
UACC-62 = assay: Growth inhibition of human UACC62 cells at 10 uM incubated for 48 hrs by sulforhodamine B assay relative to control; conditions: UACC-62, 48 h, read-out: GI; procedure, shortened: as §2
SK-MEL-28 = assay: Growth inhibition of human SK-MEL-28 cells at 10 uM incubated for 48 hrs by sulforhodamine B assay relative to control; conditions: SK-MEL-28, 48 h, read-out: GI; procedure, shortened: as §2
SW-620 = assay: Growth inhibition of human SW620 cells at 10 uM incubated for 48 hrs by sulforhodamine B assay relative to control; conditions: SW-620, 48 h, read-out: GI; procedure, shortened: as §2
HCC 2998 = assay: Growth inhibition of human HCC2998 cells at 10 uM incubated for 48 hrs by sulforhodamine B assay relative to control; conditions: HCC 2998, 48 h, read-out: GI; procedure, shortened: as §1
SK-OV-3 = assay: Growth inhibition of human SKOV3 cells at 10 uM incubated for 48 hrs by sulforhodamine B assay relative to control; conditions: SK-OV-3, 48 h, read-out: GI; procedure, shortened: as §2
HOP-62 = assay: Growth inhibition of human HOP62 cells at 10 uM incubated for 48 hrs by sulforhodamine B assay relative to control; conditions: HOP-62, 48 h, read-out: GI; procedure, shortened: as §1
BT-549 = assay: Growth inhibition of human BT549 cells at 10 uM incubated for 48 hrs by sulforhodamine B assay relative to control; conditions: BT-549, 48 h, read-out: GI; procedure, shortened: as §1
U-251 = assay: Growth inhibition of human U251 cells at 10 uM incubated for 48 hrs by sulforhodamine B assay relative to control; conditions: U-251, 48 h, read-out: GI; procedure, shortened: as §2
PC-3 = assay: Growth inhibition of human PC3 cells at 10 uM incubated for 48 hrs by sulforhodamine B assay relative to control; conditions: PC-3, 48 h, read-out: GI; procedure, shortened: as §1
K562 = assay: Growth inhibition of human K562 cells at 10 uM incubated for 48 hrs by sulforhodamine B assay relative to control; conditions: K562, 48 h, read-out: GI; procedure, shortened: as §1
SF-295 = assay: Growth inhibition of human SF295 cells at 10 uM incubated for 48 hrs by sulforhodamine B assay relative to control; conditions: SF-295, 48 h, read-out: GI; procedure, shortened: as §2
MCF7 = assay: Growth inhibition of human MCF7 cells at 10 uM incubated for 48 hrs by sulforhodamine B assay relative to control; conditions: MCF7, 48 h, read-out: GI; procedure, shortened: as §1
OVCAR-3 = assay: Growth inhibition of human OVCAR3 cells at 10 uM incubated for 48 hrs by sulforhodamine B assay relative to control; conditions: OVCAR-3, 48 h, read-out: GI; procedure, shortened: as §1
NCI-H226 = assay: Growth inhibition of human NCI-H226 cells at 10 uM incubated for 48 hrs by sulforhodamine B assay relative to control; conditions: NCI-H226, 48 h, read-out: GI; procedure, shortened: as §1
HOP-92 = assay: Growth inhibition of human HOP92 cells at 10 uM incubated for 48 hrs by sulforhodamine B assay relative to control; conditions: HOP-92, 48 h, read-out: GI; procedure, shortened: as §1
A498 = assay: Growth inhibition of human A498 cells at 10 uM incubated for 48 hrs by sulforhodamine B assay relative to control; conditions: A498, 48 h, read-out: GI; procedure, shortened: as §1
OVCAR-5 = assay: Growth inhibition of human OVCAR5 cells at 10 uM incubated for 48 hrs by sulforhodamine B assay relative to control; conditions: OVCAR-5, 48 h, read-out: GI; procedure, shortened: as §1
T47D = assay: Growth inhibition of human T47D cells at 10 uM incubated for 48 hrs by sulforhodamine B assay relative to control; conditions: read-out: GI; procedure, shortened: as §2

CC(=O)C1=C(C)NC(SCc2nnc(-c3ccc(Cl)cc3)o2)=NC1c1ccc(Cl)cc1 (stereo not drawn)
inhibition of growth at 10 µM (EKVX): < 10% | inhibition of growth at 10 µM (NCI-H460): < 10% | inhibition of growth at 10 µM (NCI-H23): < 10% | inhibition of growth at 10 µM (OVCAR-4): < 10% | inhibition of growth at 10 µM (MDA-MB-231): 27% | inhibition of growth at 10 µM (SN12C): 13% | inhibition of growth at 10 µM (M14): < 10% | inhibition of growth at 10 µM (NCI-H322M): 12% | inhibition of growth at 10 µM (COLO 205): < 10% | inhibition of growth at 10 µM (KM12): < 10% | inhibition of growth at 10 µM (Malme-3M): 11.6% | inhibition of growth at 10 µM (SK-MEL-5): < 10% | inhibition of growth at 10 µM (RXF 393): < 10% | inhibition of growth at 10 µM (SF-268): < 10% | inhibition of growth at 10 µM (UACC-62): 27.7% | inhibition of growth at 10 µM (SK-MEL-28): < 10% | inhibition of growth at 10 µM (SW-620): < 10% | inhibition of growth at 10 µM (HCC 2998): < 10% | inhibition of growth at 10 µM (SK-OV-3): < 10% | inhibition of growth at 10 µM (HOP-62): 11.6% | inhibition of growth at 10 µM (BT-549): 15.1% | inhibition of growth at 10 µM (U-251): 14.8% | inhibition of growth at 10 µM (PC-3): 31.1% | inhibition of growth at 10 µM (K562): 11.1% | inhibition of growth at 10 µM (SF-295): < 10% | inhibition of growth at 10 µM (MCF7): 16.4% | inhibition of growth at 10 µM (OVCAR-3): < 10% | inhibition of growth at 10 µM (NCI-H226): 11.4% | inhibition of growth at 10 µM (HOP-92): 26.5% | inhibition of growth at 10 µM (A498): < 10% | inhibition of growth at 10 µM (OVCAR-5): < 10% | inhibition of growth at 10 µM (T47D): 39.5%

CC(=O)C1=C(C)NC(SCc2nnc(-c3ccc(C)cc3)o2)=NC1c1ccc(F)cc1 (stereo not drawn)
inhibition of growth at 10 µM (EKVX): < 10% | inhibition of growth at 10 µM (NCI-H460): < 10% | inhibition of growth at 10 µM (NCI-H23): < 10% | inhibition of growth at 10 µM (OVCAR-4): < 10% | inhibition of growth at 10 µM (MDA-MB-231): < 10% | inhibition of growth at 10 µM (SN12C): < 10% | inhibition of growth at 10 µM (M14): < 10% | inhibition of growth at 10 µM (NCI-H322M): < 10% | inhibition of growth at 10 µM (COLO 205): < 10% | inhibition of growth at 10 µM (KM12): < 10% | inhibition of growth at 10 µM (Malme-3M): < 10% | inhibition of growth at 10 µM (SK-MEL-5): < 10% | inhibition of growth at 10 µM (RXF 393): < 10% | inhibition of growth at 10 µM (SF-268): < 10% | inhibition of growth at 10 µM (UACC-62): 15.4% | inhibition of growth at 10 µM (SW-620): < 10% | inhibition of growth at 10 µM (HCC 2998): < 10% | inhibition of growth at 10 µM (SK-OV-3): < 10% | inhibition of growth at 10 µM (HOP-62): < 10% | inhibition of growth at 10 µM (BT-549): 13.9% | inhibition of growth at 10 µM (U-251): < 10% | inhibition of growth at 10 µM (PC-3): 14.7% | inhibition of growth at 10 µM (K562): < 10% | inhibition of growth at 10 µM (SF-295): < 10% | inhibition of growth at 10 µM (MCF7): < 10% | inhibition of growth at 10 µM (OVCAR-3): < 10% | inhibition of growth at 10 µM (NCI-H226): 10.4% | inhibition of growth at 10 µM (HOP-92): < 10% | inhibition of growth at 10 µM (A498): < 10% | inhibition of growth at 10 µM (OVCAR-5): 10.4% | inhibition of growth at 10 µM (T47D): 25.6%

CCOC(=O)C1=C(C)NC(SCc2nnc(-c3ccc(Cl)cc3)o2)=NC1c1ccc(Cl)cc1Cl (stereo not drawn)
inhibition of growth at 10 µM (EKVX): 22.8% | inhibition of growth at 10 µM (NCI-H460): 40.8% | inhibition of growth at 10 µM (NCI-H23): 34% | inhibition of growth at 10 µM (OVCAR-4): 47.3% | inhibition of growth at 10 µM (MDA-MB-231): 58.3% | inhibition of growth at 10 µM (SN12C): 34.6% | inhibition of growth at 10 µM (M14): 34.8% | inhibition of growth at 10 µM (NCI-H322M): 21.1% | inhibition of growth at 10 µM (KM12): 36.6% | inhibition of growth at 10 µM (Malme-3M): 27.2% | inhibition of growth at 10 µM (SK-MEL-5): 19.7% | inhibition of growth at 10 µM (RXF 393): 56.6% | inhibition of growth at 10 µM (SF-268): 26.7% | inhibition of growth at 10 µM (UACC-62): 48.4% | inhibition of growth at 10 µM (SK-MEL-28): < 10% | inhibition of growth at 10 µM (SW-620): 33.8% | inhibition of growth at 10 µM (HCC 2998): 15.5% | inhibition of growth at 10 µM (SK-OV-3): < 10% | inhibition of growth at 10 µM (HOP-62): 17.5% | inhibition of growth at 10 µM (BT-549): 10.3% | inhibition of growth at 10 µM (U-251): 34.7% | inhibition of growth at 10 µM (PC-3): 54.9% | inhibition of growth at 10 µM (SF-295): 52.8% | inhibition of growth at 10 µM (MCF7): 68% | inhibition of growth at 10 µM (OVCAR-3): 37.2% | inhibition of growth at 10 µM (NCI-H226): 21% | inhibition of growth at 10 µM (HOP-92): 73.6% | inhibition of growth at 10 µM (A498): 22.3% | inhibition of growth at 10 µM (OVCAR-5): 11% | inhibition of growth at 10 µM (T47D): 52.6%
